The results in this text go back to PubChem BioAssay AID493091 (Sanford-Burnham Center for Chemical Genomics, 2011).

Molecules are shown by their SMILES. Several values for one entry are separate records, joined by “and”; a condition that tells them apart may be missing. Equal entries are not always repeated. The whole screen tested about 340,000 compounds, of which about 3,000 (0.88%) were called active.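 The calls were made as follows: active = inhibition above about 50% at 20 µM (limit read from the data); inactive = the rest.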 The full list was thinned out, with actives kept by preference. Some compounds were tested as several samples or in several runs, with calls that do not always agree.

Chain of Carboxy-terminal domain RNA polymerase II polypeptide A small phosphatase 1 (Homo sapiens) (Q9GZU7 76-261 limits assumed): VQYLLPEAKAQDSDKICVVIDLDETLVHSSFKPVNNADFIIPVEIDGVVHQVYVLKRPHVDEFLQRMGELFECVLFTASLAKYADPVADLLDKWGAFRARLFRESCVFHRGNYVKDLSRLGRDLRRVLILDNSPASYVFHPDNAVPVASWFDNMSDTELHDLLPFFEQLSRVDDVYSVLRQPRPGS

For the assay, the target named is Carboxy-terminal domain RNA polymerase II polypeptide A small phosphatase 1 (Homo sapiens) (UniProt Q9GZU7). Nature of the assay: Scp-1 phosphatase inhibitors, primary screen, biochemical, colorimetric, uHTS (AID 493091).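 Also: plate controls were DMSO wells with enzyme for no effect and wells lacking enzyme for full effect.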 Particulars: Recombinant Scp1, phosphopeptide, malachite green phosphate absorbance; at 20 µM; stronger effect = higher value. In a few lines:
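Incubation: 45 min enzyme reaction at room temperature / System: truncated SCP-1 phosphatase (76-261aa) / Reagent: Phospho 17-mer peptide substrate / Buffer or medium: Acidic Tris acetate buffer with magnesium and detergent / Signal: absorbance at 630 nm / Doses: one concentration, 20 µM, with 1.0% DMSO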
For `Brc1ccc(-c2nnc(-c3ccccc3)o2)o1`, the inhibition was 2.87% (inactive). Take `COc1cc(SC)ccc1C(=O)N(Cc1ccccc1)c1ccccc1`: the inhibition is -9.22% (inactive). For `CS(=O)(=O)C1=NN2C(=N)/C(=C\c3ccc(OCCOc4ccccc4)cc3)C(=O)N=C2S1`, the inhibition is 50.3% (active). The value for `O=C(NNC(=O)c1ccccc1[N+](=O)[O-])Nc1ccccc1C(F)(F)F` was 0.19% (inactive); that for `Cc1onc(-c2c(F)cccc2Cl)c1C(=O)Nc1cccc(S(=O)(=O)N2CCCCC2)c1` was -7.5% (inactive); that for `CCN(CC)C(=O)CS(=O)CC(=O)Nc1cc(OCCOC)c(Cl)cc1Cl` (stereo not given) was 1.24% (inactive). For `Cc1ccc(S(=O)(=O)c2c[nH]c3ccc(Cl)cc3c2=O)cc1`, the inhibition was 30.5% (inactive). Consider `Cc1ccc(SCC(=O)NC(=O)NCc2ccco2)c(C)c1`, for which the inhibition is 70% (active).

As to `CCC(C)NC(=O)N[C@@H](CCSC)C(=O)O` (stereo not given in full), the inhibition is -4.53% (inactive). `CCN(Cc1cc2cc(C)ccc2[nH]c1=O)S(=O)(=O)c1ccccc1`: the inhibition is -4.68% (inactive). Take `COc1ccc(C(=O)COC(=O)CNC(=O)c2cccs2)cc1Br`: the inhibition is -0.77% (inactive).

For the compound `O=C(Nc1cccnc1Oc1ncnc2cc(Cl)ccc12)c1ccc(F)cc1`, the inhibition was -6.88% (inactive). Turning to `O=C(NNS(=O)(=O)c1ccc([N+](=O)[O-])cc1)C1CCCCC1`, the inhibition is -6.14% (inactive). The same measure for `Cc1nnc2n1N=C(c1ccc3c(c1)NC(=O)CO3)CS2`: -2.49% (inactive); for `O=C(c1ccccc1F)N1CCN(S(=O)(=O)c2ccc(Br)cc2)CC1`: -10.3% (inactive); for `Clc1ccc(CSc2nnc3c(n2)[nH]c2ccccc23)cc1`: -4.5% (inactive). As to `Cc1c(C)c2ccc(OCC(=O)N3CCC(C(=O)O)CC3)c(C)c2oc1=O`, the inhibition is 1.4% (inactive). With `CC1=NN(C(=O)CCc2ccccc2O)C(O)(C(F)(F)F)C1` (stereo not given), the inhibition is 63% (active). For `COC(=O)C1C(=O)NCC1c1ccc(OC)cc1` (stereo not given), the inhibition is -1.05% (inactive). As for `CCOC(=O)CNC(=O)c1nn(-c2cccc(OC)c2)c(=O)c2ccccc12`, the inhibition was 1.07% (inactive). As to `CCOc1ccc2nc(N(CCCN(C)C)C(=O)c3ccc(C(=O)c4ccccc4)cc3)sc2c1`, the inhibition is 65% (active). The same measure for `Cc1ccc(NC(=O)CN2C(=O)NC(C)(c3ccc(Cl)cc3)C2=O)c(Br)c1` (stereo not given): -3.83% (inactive). For the compound `Cc1c(CCC(=O)N[C@@H](CC(C)C)C(=O)O)c(=O)oc2c(C)c3oc4c(c3cc12)CCCC4`, the inhibition is -2.45% (inactive). The value for `Cc1cc(O)c(C2(O)C(=O)Nc3ccccc32)cc1C` (stereo not given) was 2.83% (inactive); that for `O=C1c2ccccc2S(=O)(=O)N1Cc1c(F)cccc1Cl` was -6.43% (inactive); that for `COc1ccc(-n2cnnc2SCC(=O)Nc2cccc([N+](=O)[O-])c2)cc1` was -10.7% (inactive). Regarding `C=CCOc1ccc(/C=C/C(=O)OCC(=O)NC(C)c2ccc(F)cc2)cc1` (stereo not given), the inhibition was 1.27% (inactive). On to `COc1ccc(C(=O)N(CCN2CCOCC2)CC(=O)NC2CCCC2)cc1OC`, for which the inhibition is -4.37% (inactive). As to `CCOc1ccccc1/C=c1\sc2nc(-c3ccco3)nn2c1=O`, the inhibition was 78% (active). In the case of `Cc1ccc(C(=O)NNC(=O)c2ccc3c(c2)OCCO3)cc1`, the inhibition is -11.5% (inactive). Take `CO/N=C(\C(=O)N[C@@H]1C(=O)N2C(C(=O)O)=C(COC(C)=O)CS[C@H]12)c1csc(N)n1` (stereo in doubt): the inhibition was 69.7% (active) and 11.4% (inactive) and 72.2% (active). Consider `CC(Oc1ccc(-c2ccccc2)c(F)c1)c1ccn(S(=O)(=O)c2cccc3ccccc23)n1` (stereo not given), for which the inhibition was -13.9% (inactive). For the compound `CCCCCN1CC(O)=C(c2nc(-c3ccc(Cl)cc3)cs2)C1=N`, the inhibition was 94.9% (active). For `O=C(c1ccccc1)c1ccc(C(=O)N2CCN(c3ccccc3)CC2)cc1`, the inhibition is 0.99% (inactive). As to `O=C(CN1CCN(S(=O)(=O)/C=C/c2ccccc2)CC1)NC(=O)NCc1ccco1`, the inhibition is 52.3% (active). The same measure for `COc1ccc(/C=C/C(=O)OCC(=O)NC2CCCCCC2)cc1OC`: 53% (active); for `CCOc1ccc(NC(=O)C2CC(=O)N=C(N)S2)cc1` (stereo not given): -10.8% (inactive). The same measure for `COCCC(=O)N1CCC(Oc2ccc(C(=O)NCc3ccon3)cc2)CC1`: -1.77% (inactive). The value for `COc1ccc(C(=O)N(Cc2ccccc2)c2ccc(C)cc2)cc1S(=O)(=O)N1CCOCC1` was -6.19% (inactive); that for `C=CCn1cc(C(=O)NCc2ccc(Cl)cc2)c(=O)c2cc(S(=O)(=O)N(CC)CC)ccc21` was -4.15% (inactive). With `CC(C)NC(=O)C(c1ccc(F)cc1)N(C(=O)CCC(=O)Nc1ccccn1)c1ccccc1F` (stereo not given), the inhibition is -5.49% (inactive). As for `CC1C(=O)C(C)C(c2ccc(O)cc2)NC1c1ccc(O)cc1` (stereo not given), the inhibition is -7.74% (inactive).

Turning to `Cc1ccc(CCCOC(=O)C[N+]2(C)CCCCC2)cc1`, the inhibition is 4.77% (inactive). Turning to `O=C(Cc1ccccc1Cl)N1CCN(c2ccccn2)CC1`, the inhibition was -2.92% (inactive). For the compound `CC(=O)c1cccc(NC(=O)C2COc3ccccc3O2)c1` (stereo not given), the inhibition was -3.69% (inactive). Turning to `CCn1ncc(CNC(=O)C2(C)CC2(Br)Br)c1C` (stereo not given), the inhibition was -6.32% (inactive). For the compound `O=C(CN1C(=O)COc2ccc(Cl)cc21)N1CCOCC1`, the inhibition is 3.98% (inactive). `COc1cccc(NC(=O)Cn2cnc3sc(C)c(S(=O)(=O)N4CCN(C)CC4)c3c2=O)c1`: the inhibition is -1.94% (inactive). As for `CSCCC(NS(=O)(=O)c1ccc(C)cc1)C(=O)N1CCCC1` (stereo not given), the inhibition is -0.76% (inactive). Take `CCCOc1ccc(C(=O)C(CCC(CNCC)C(=O)c2ccc(OCCC)cc2)CNCC)cc1` (stereo not given): the inhibition was 10.4% (inactive). The value for `CSc1nnc(SCc2nc3sc(C(=O)O)c(C)c3c(=O)[nH]2)s1` was 74% (active); that for `CCn1ncc(C2=NOC(C(=O)Nc3ccccc3C(=O)OC)C2)c1C` (stereo not given) was -6.5% (inactive). For the compound `C#CCOCCOCCOCCNc1nc(N2CCN(C(=O)CCCCCCCCCCNC(=O)[C@H](CCCCN)n3cc(C)nn3)CC2)nc(N2CCN(C(=O)CCCCCCCCCCNC(=O)[C@H](CO)n3cc(CCCSC)nn3)CC2)n1`, the inhibition is 26.8% (inactive). In the case of `O=C(COC(=O)c1cnc(Cl)c(Cl)c1)NCc1ccco1`, the inhibition is 53.3% (active). `O=C(COc1ccc(-n2cnnn2)cc1)Nc1ccccc1Cl`: the inhibition was 58.7% (active). As for `C[C@H](CO)N1C[C@H](C)[C@@H](CN(C)C(=O)Nc2ccc3c(c2)OCO3)Oc2c(cccc2N(C)C)C1=O`, the inhibition was 38.7% (inactive). The same measure for `O=S(=O)(c1ccc(Br)c2ccccc12)N1CCOCC1`: -7.33% (inactive); for `Cc1ccc(C(=O)COC(=O)CCN2C(=O)C3C4CC(C(Br)C4Br)C3C2=O)cc1` (stereo not given): -7.42% (inactive); for `CN(CCOc1ccccc1)C(=O)c1cc(-c2ccco2)nc2ccccc12`: 49% (inactive).

Consider `CCN(C(=O)COc1ccc(C(=O)c2ccccc2)cc1)c1ccccc1`, for which the inhibition is -3.83% (inactive). Regarding `CCOc1ccc(NC(=O)c2ccc(NC(=O)COC(=O)c3ccc(NC(=O)CC#N)cc3)cc2)cc1`, the inhibition was 85.9% (active).

With `O=C(C1CCC1)N1CCN(c2ccccc2)CC1`, the inhibition was -5.05% (inactive). Turning to `O=C(NNC(=O)c1ccc2ccccc2c1)c1ccc(Cl)cc1`, the inhibition is 99.5% (active).

Regarding `Cc1ccc(S(=O)(=O)Nc2ccc3c(c2)C(=O)N([C@H](C)CO)C[C@@H](C)[C@@H](CN(C)C(=O)Nc2cccc4ccccc24)O3)cc1`, the inhibition was 59.1% (active). In the case of `Nc1ccc(C(=O)NCc2ccccc2)cc1`, the inhibition is -1.69% (inactive).

Regarding `COc1cccc2sc(N(CCCN(C)C)C(=O)CCS(=O)(=O)c3ccccc3)nc12`, the inhibition was 8.55% (inactive). On to `Cc1ccc(NC(=S)N2CCN(c3ncccn3)CC2)cc1C`, for which the inhibition is 4.95% (inactive).

In the case of `CCCn1nc(C(=O)NNC(=O)CCOc2ccccc2OCC)c2ccccc2c1=O`, the inhibition was -1.1% (inactive). Turning to `CCOC(=O)C1CCCN(C(=O)/C=C/c2ccc(OC)cc2)C1` (stereo not given), the inhibition was 0.29% (inactive). With `O=C(CNCc1cccs1)Nc1cc(S(=O)(=O)N2CCCC2)ccc1Cl`, the inhibition was 1.26% (inactive). For `CCOC(=O)c1cc2occc2n1CC(=O)N1CCN(C(=O)c2ccco2)CC1`, the inhibition is -2.95% (inactive).

As for `Cc1ccc(NC(=O)COc2coc(CN3CCc4ccccc4C3)cc2=O)cc1Cl`, the inhibition was 5.58% (inactive). Consider `Cc1ccc2cc(/C=N/Nc3ccc(C(=O)O)cc3)c(Cl)nc2c1`, for which the inhibition was 0.89% (inactive). As to `Cc1ccc(OCCNC(=O)c2cccc(S(=O)(=O)N3CCN(Cc4ccccc4)CC3)c2)cc1`, the inhibition was -10.4% (inactive). Turning to `O=C(COc1ccccc1)Nc1ccc(N2CCN(C(=O)c3cccs3)CC2)cc1`, the inhibition was -5.15% (inactive). In the case of `COc1ccc2cc(C3=CC(=O)C[C@H](c4ccc5c(c4)OCO5)C3)ccc2c1`, the inhibition was -11% (inactive). Regarding `Cc1nnc(SCC(=O)Nc2ccc(S(=O)(=O)Nc3ccc(Cl)nn3)cc2)s1`, the inhibition is 79.2% (active).

Regarding `O=C(Nc1nnc(SCc2ccccc2Cl)s1)c1cccc([N+](=O)[O-])c1`, the inhibition was -14% (inactive).

Take `CC1(C)CC(N2CCN(C(c3ccccc3)c3ccccc3)CC2)=CC(=[N+]2CCCCC2)C1`: the inhibition is 98.9% (active). For the compound `O=C(O)c1ccccc1-c1ccccc1C(=O)NCc1cccnc1`, the inhibition was -6.94% (inactive). The value for `COc1ccc(N2CCN(C(=O)CSc3nc4cc(OC)c(OC)cc4cc3C#N)CC2)cc1` was 67.5% (active); that for `CCC(C)N1CC(=O)N2Cc3[nH]c4ccccc4c3C[C@H]2C1=O` (stereo not given in full) was -3.96% (inactive); that for `C=CCn1c(=S)[nH]c2nc3c(cc2c1=O)COC(C)(C)C3` was -8.72% (inactive). `Cc1ccc(C(=O)OCC(=O)NCc2ccc3c(c2)OCO3)s1`: the inhibition was -4.92% (inactive).

On to `O=C(CCc1ccc(S(=O)(=O)N2CCOCC2)cc1)Nc1ccc2ccccc2c1`, for which the inhibition was -11.8% (inactive).

`NC(=O)CCN1CCN(S(=O)(=O)/C=C/c2ccccc2)CC1`: the inhibition is 5.89% (inactive).

Regarding `O=C(NN=Cc1ccccc1O)NN=Cc1ccccc1O`, the inhibition was 85.7% (active). Take `COc1ccc(NC(=O)CN(C)C(=O)/C=C/c2cn(Cc3ccccc3)nc2-c2cccnc2)cc1`: the inhibition is 97.8% (active).

Regarding `O=C(N/N=C/c1ccccc1O)C1CCCC1`, the inhibition is -10.5% (inactive).

In the case of `OC1CSc2nc3ccccc3n2C1` (stereo not given), the inhibition is -14.6% (inactive).

What is called inhibition is the relative decrease from the control value, in per cent.
